Measured values as given in ChEMBL document CHEMBL2163225, “Fluorescent Human EP3 Receptor Antagonists” (ACS Med Chem Lett, 2012).
Active and inactive are the calls of the source. The rule behind the calls is not given here.

Tests used:
[1] = molecular target: T1, Prostaglandin E2 receptor EP3 subtype (Homo sapiens) (UniProt P43115); assay: Binding affinity to EP3R in human brain cerebral cortex at 1 uM after 1 hr by fluorescence imaging; format: tissue-based
T1 sequence (whole entry): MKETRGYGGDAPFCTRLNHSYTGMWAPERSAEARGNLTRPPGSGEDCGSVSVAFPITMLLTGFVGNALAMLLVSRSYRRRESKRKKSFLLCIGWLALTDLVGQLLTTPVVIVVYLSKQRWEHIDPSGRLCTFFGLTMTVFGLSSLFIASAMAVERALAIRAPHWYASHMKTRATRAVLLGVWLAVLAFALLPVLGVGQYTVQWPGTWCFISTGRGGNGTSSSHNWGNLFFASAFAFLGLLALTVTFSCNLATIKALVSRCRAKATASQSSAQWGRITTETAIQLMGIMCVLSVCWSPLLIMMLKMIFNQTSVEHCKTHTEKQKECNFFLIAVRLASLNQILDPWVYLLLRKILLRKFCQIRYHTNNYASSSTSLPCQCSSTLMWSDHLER
How it was run: (§1)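 Human cerebral cortex and globus pallidus sections incubated 1 h with 1 μM red pyryllium ligand. For displacement, 100 μM competitor was added. Imaged by confocal fluorescence microscopy.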

[2] = molecular target: T1, Prostaglandin E2 receptor EP3 subtype (Homo sapiens); assay: Binding affinity to EP3R in human platelet at 1 uM after 1 hr by fluorescence imaging
How it was run: (§2)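 Fixed human platelets on flow-chamber slides incubated 1 h with 1 μM red fluorescent ligand. For displacement, 1 mM competitor was added. Read by fluorescence imaging.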

[3] = molecular target: Prostaglandin E2 receptor EP2 subtype (Homo sapiens, UniProt P43116); assay: Displacement of [3H]PGE2 from human EP2R expressed in chem1 cells after 2hrs by beta counting; format: cell-based
Prostaglandin E2 receptor EP2 subtype, sequence (P43116 whole entry): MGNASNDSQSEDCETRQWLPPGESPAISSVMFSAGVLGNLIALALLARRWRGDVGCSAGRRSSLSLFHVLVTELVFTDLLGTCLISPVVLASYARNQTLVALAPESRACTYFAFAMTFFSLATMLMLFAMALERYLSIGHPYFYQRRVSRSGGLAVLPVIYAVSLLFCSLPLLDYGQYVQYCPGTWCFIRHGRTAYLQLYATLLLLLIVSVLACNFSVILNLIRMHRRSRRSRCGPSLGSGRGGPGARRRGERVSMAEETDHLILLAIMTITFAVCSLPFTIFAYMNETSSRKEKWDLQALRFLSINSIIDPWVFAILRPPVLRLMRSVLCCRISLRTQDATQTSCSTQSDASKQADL
How it was run: (§3)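 Radioligand competition binding with [3H]PGE2 on recombinant human EP1, EP2, EP3 or EP4 receptor membrane preparations (ChemiSCREEN). Ki reported ± SEM.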

[4] = molecular target: T2, Prostaglandin E2 receptor EP1 subtype (Homo sapiens, UniProt P34995); assay: Displacement of [3H]PGE2 from human EP1R expressed in chem1 cells after 2hrs by beta counting; format: cell-based; how it was run: as §3
T2 sequence (P34995 whole entry): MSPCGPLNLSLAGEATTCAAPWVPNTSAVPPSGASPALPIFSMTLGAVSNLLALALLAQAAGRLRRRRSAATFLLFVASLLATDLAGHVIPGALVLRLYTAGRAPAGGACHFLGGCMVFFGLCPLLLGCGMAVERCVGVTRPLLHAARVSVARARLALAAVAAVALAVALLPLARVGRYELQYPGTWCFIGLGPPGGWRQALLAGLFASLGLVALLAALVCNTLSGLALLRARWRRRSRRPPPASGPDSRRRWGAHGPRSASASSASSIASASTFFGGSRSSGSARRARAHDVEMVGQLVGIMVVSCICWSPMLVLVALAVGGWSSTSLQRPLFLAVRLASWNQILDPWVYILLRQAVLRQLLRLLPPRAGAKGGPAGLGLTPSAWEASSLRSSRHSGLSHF

[5] = molecular target: T1, Prostaglandin E2 receptor EP3 subtype (Homo sapiens); assay: Binding affinity to EP3R in human HT-29 cells cultured in absence of FBS at 300 nM after 24 hrs by fluorescence microscopy; format: cell-based
How it was run: (§4)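 HT-29 colon adenocarcinoma cells. EP3R expression induced by 72 h FBS withdrawal; FBS-cultured cells served as control. Ligand incubated 1 h, or 24 h for the longer time point. Blue-emitting ligands used at 3 μM with propidium iodide counterstain. Red ligand used at 300 nM with DAPI nuclear stain. For displacement, ligand was followed by 3-fold excess competitor (9 μM or 900 nM) for 1 h. Read by confocal microscopy.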

[6] = molecular target: T1, Prostaglandin E2 receptor EP3 subtype (Homo sapiens); assay: Binding affinity to EP3R in human brain cerebral cortex at 1 uM after 1 hr by fluorescence imaging in presence of 100-fold excess of (E)-3-(2-((E)-3-(4-(Benzyloxy)-3- methoxyphenyl)prop-1-enyl)phenyl)acrylic acid; format: tissue-based; how it was run: as §1
[7] = molecular target: T3, Prostaglandin E2 receptor EP3 subtype (Mus musculus) (UniProt P30557); assay: Binding affinity to EP3R in C57bl6 mouse cortical collecting tubuli epithelial cells at 1 uM after 1 hr by fluorescence imaging; format: cell-based; details: Epithelial cell
T3 sequence (whole entry): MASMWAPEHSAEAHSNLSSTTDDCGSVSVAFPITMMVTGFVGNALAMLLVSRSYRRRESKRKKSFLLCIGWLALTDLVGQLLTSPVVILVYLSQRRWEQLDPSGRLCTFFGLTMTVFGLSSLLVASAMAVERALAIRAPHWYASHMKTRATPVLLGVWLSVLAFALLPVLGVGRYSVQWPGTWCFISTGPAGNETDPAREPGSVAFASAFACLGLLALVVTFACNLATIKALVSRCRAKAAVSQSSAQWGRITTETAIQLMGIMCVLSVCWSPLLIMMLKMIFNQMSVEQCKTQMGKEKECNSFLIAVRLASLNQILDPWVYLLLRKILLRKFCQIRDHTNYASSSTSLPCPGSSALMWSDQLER
How it was run: (§5)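 Kidney tissue from C57Bl6 wild-type and EP3−/− mice incubated 1 h with 1 μM red pyryllium-labelled ligand. Imaged by confocal laser scanning fluorescence microscopy. Renal artery autofluorescence recorded separately.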

[8] = molecular target: Prostaglandin E2 receptor EP4 subtype (Homo sapiens, UniProt P35408); assay: Displacement of [3H]PGE2 from human EP4R expressed in chem1 cells after 2hrs by beta counting; format: cell-based; how it was run: as §3
Prostaglandin E2 receptor EP4 subtype, sequence (P35408 whole entry): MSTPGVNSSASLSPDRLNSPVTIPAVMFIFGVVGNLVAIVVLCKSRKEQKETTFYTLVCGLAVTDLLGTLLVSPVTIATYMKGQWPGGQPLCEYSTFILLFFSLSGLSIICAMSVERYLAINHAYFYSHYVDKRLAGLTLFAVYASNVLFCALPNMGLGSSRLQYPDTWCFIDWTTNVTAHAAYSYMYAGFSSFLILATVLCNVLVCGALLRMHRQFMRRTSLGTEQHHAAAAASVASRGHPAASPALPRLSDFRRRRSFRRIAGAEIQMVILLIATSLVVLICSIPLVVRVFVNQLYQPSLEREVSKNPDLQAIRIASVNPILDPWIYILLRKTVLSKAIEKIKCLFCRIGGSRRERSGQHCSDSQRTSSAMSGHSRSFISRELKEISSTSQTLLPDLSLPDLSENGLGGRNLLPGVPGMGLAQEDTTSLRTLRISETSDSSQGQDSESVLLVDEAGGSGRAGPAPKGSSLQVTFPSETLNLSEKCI

[9] = molecular target: T1, Prostaglandin E2 receptor EP3 subtype (Homo sapiens); assay: Binding affinity to EP3R in human HT-29 cells cultured in absence of FBS at 300 nM after 1 hr by fluorescence microscopy in presence of 3-fold excess of (E)-3-(2-((E)-3-(4-(Benzyloxy)-3- methoxyphenyl)prop-1-enyl)phenyl)acrylic acid; format: cell-based; how it was run: as §4
[10] = molecular target: T1, Prostaglandin E2 receptor EP3 subtype (Homo sapiens); assay: Binding affinity to EP3R in human brain globus pallidus at 1 uM after 1 hr by fluorescence imaging in presence of 100-fold excess of (E)-3-(2-((E)-3-(4-(Benzyloxy)-3- methoxyphenyl)prop-1-enyl)phenyl)acrylic acid; format: tissue-based; how it was run: as §1
[11] = molecular target: T1, Prostaglandin E2 receptor EP3 subtype (Homo sapiens); assay: Binding affinity to EP3R in human brain globus pallidus at 1 uM after 1 hr by fluorescence imaging; format: tissue-based; how it was run: as §1
[12] = molecular target: T3, Prostaglandin E2 receptor EP3 subtype (Mus musculus); assay: Binding affinity to EP3R in C57bl6 mouse kidney arterial smooth muscle cells at 1 uM after 1 hr by fluorescence imaging; how it was run: as §5
[13] = molecular target: T1, Prostaglandin E2 receptor EP3 subtype (Homo sapiens); assay: Induction of EP3R internalization in human HT-29 cells cultured in absence of FBS at 300 nM after 24 hrs by fluorescence microscopy; format: cell-based; how it was run: as §4
[14] = Antiplatelet activity in human platelet rich plasma assessed as inhibition of PGE2/collagen-induced aggregation preincubated at 100 nM after 10 mins by light transmission aggregometry; format: functional
How it was run: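 Human platelet-rich plasma preincubated 10 min with ligand at 100 nM. Aggregation then triggered by collagen 0.25 μg/mL plus PGE2 1 μM. Read by light transmission aggregometry against unspiked PRP.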

Kidney = assay: Drug uptake in EP3R-/- mouse kidney at 1 uM after 1 hr by fluorescence imaging; format: ADME, tissue-based; how it was run: as §5
[15] = molecular target: T1, Prostaglandin E2 receptor EP3 subtype (Homo sapiens); assay: Binding affinity to EP3R in human platelet rich plasma preincubated at 5 uM for 10 mins by FACS analysis
How it was run: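 Human platelet-rich plasma preincubated 10 min with 5 μM red fluorescent ligand. Analysed by flow cytometry (FACS) in the red channel against untreated PRP. Scatter cloud inspected as a check on platelet activation.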

[16] = molecular target: T1, Prostaglandin E2 receptor EP3 subtype (Homo sapiens); assay: Induction of EP3R-mediated platelet activation in human platelet rich plasma at 5 uM after 10 mins by FACS analysis
[17] = molecular target: T1, Prostaglandin E2 receptor EP3 subtype (Homo sapiens); assay: Binding affinity to EP3R in human platelet at 1 uM after 1 hr by fluorescence imaging in presence of 1 mM (E)-3-(2-((E)-3-(4-(Benzyloxy)-3- methoxyphenyl)prop-1-enyl)phenyl)acrylic acid; how it was run: as §2
[18] = molecular target: T1, Prostaglandin E2 receptor EP3 subtype (Homo sapiens); assay: Binding affinity to EP3R in human HT-29 cells cultured in absence of FBS at 300 nM after 1 hr by fluorescence microscopy; format: cell-based; how it was run: as §4
[19] = molecular target: T4, Prostaglandin E2 receptor EP3 subtype (Homo sapiens, UniProt P43115); assay: Displacement of [3H]PGE2 from human EP3R expressed in chem1 cells after 2hrs by beta counting; format: cell-based; how it was run: as §3
T4 sequence (P43115 whole entry): T1 sequence (whole entry)

[20] = molecular target: T1, Prostaglandin E2 receptor EP3 subtype (Homo sapiens); assay: Binding affinity to EP3R in human HT-29 cells cultured in absence of FBS at 3 uM after 1 hr by fluorescence microscopy in presence of 3-fold excess of (E)-3-(2-((E)-3-(4-(Benzyloxy)-3- methoxyphenyl)prop-1-enyl)phenyl)acrylic acid; format: cell-based; how it was run: as §4
[21] = molecular target: T1, Prostaglandin E2 receptor EP3 subtype (Homo sapiens); assay: Binding affinity to EP3R in human HT-29 cytoplasm at 3 uM measured 72 hrs post FBS withdrawal by fluorescence microscopy; how it was run: as §4

| SMILES | Ki [3] [µM] | Ki [4] [µM] | Ki [8] [µM] | inhibition at 0.1 µM [14] [%] | Ki [19] [µM] | Activity [21] [%] | also measured |
| --- | --- | --- | --- | --- | --- | --- | --- |
| COc1cc(C/C=C/c2ccccc2/C=C/C(=O)O)ccc1OCC[n+]1c(C)cc(/C=C/C=C/c2ccc(N(C)C)cc2)cc1C.F[B-](F)(F)F | 2.94 | 68.6 | 0.902 | 40 | 0.135 | – | Activity [1]: Active; Activity [2]: Active; Activity [5]: Active; Activity [6]: inactive; Activity [7]: Active; Activity [9]: inactive; Activity [10]: inactive; Activity [11]: Active; Activity [12]: Active; Activity [13]: inactive; Drug uptake (Kidney): Not Active; Activity [15]: 50%; Activity [16]: inactive; Activity [17]: inactive; Activity [18]: Active |
| COc1cc(C/C=C/c2ccccc2/C=C/C(=O)O)ccc1OCCn1cc2ccccc2c1C#N | 4.26 | 16 | 3.18 | 40 | 0.018 | 58 | Activity [20]: inactive |
| COc1cc(C/C=C/c2ccccc2/C=C/C(=O)O)ccc1OCCNC(=S)Nc1ccc(-c2c3ccc(=O)cc-3oc3cc(O)ccc23)c(C(=O)O)c1 | – | – | – | 40 | 0.678 | – | – |
| COc1cc(C/C=C/c2ccccc2/C=C/C(=O)O)ccc1OCc1ccccc1 | 1.73 | 151 | 6.31 | 40 | – | – | – |
| COc1cc(C/C=C/c2ccccc2/C=C/C(=O)O)ccc1OCCNC(=S)Nc1ccc(C(=O)O)c(-c2c3ccc(=O)cc-3oc3cc(O)ccc23)c1 | – | – | – | 40 | 1.26 | – | – |
| COc1cc(C/C=C/c2ccccc2/C=C/C(=O)NS(=O)(=O)c2cccs2)ccc1OCCn1cc2ccccc2c1C#N | 10.8 | 20.3 | 9.45 | 40 | 0.026 | 55 | – |
| COc1cc(C/C=C/c2ccccc2/C=C/C(=O)O)ccc1OCCNc1ccc([N+](=O)[O-])cc1[N+](=O)[O-] | – | – | – | 40 | 0.0234 | 60 | – |
| COc1cc(C/C=C/c2ccccc2/C=C/C(=O)O)ccc1OCC[n+]1c(C)cc(/C=C/c2ccc(N(C)C)cc2)cc1C | – | – | – | 40 | 0.218 | – | – |
| COc1cc(C/C=C/c2ccccc2/C=C/C(=O)O)ccc1OCCN | – | – | – | 40 | 1.5 | – | – |
| COc1cc(C/C=C/c2ccccc2/C=C/C(=O)NS(=O)(=O)c2cccs2)ccc1OCc1ccccc1 | 2.41 | 2.44 | 4.3 | 40 | – | – | – |
